# Apaf-1 inh – inhibitors of human Apaf-1 apoptosome, primary screen, biochemical, DEVD-Rh110 fluorescence, uHTS; Apoptotic protease-activating factor 1 (Homo sapiens), O14727; reconstituted apoptosome caspase-3 activity; inhibition, % at 20 µM; 330,000 compounds, 0.71% hits; AID 489030, 2010; active means inhibition of at least 40% at 20 µM;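 further: plate controls were DMSO wells for no effect and DEVD-CHO caspase inhibitor wells for full effect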
#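 Material: reconstituted apoptosome with Apaf-1, cytochrome c, caspase-9, procaspase-3, dATP. Technique: Rh110 fluorescence intensity. Buffer or medium: pH 7.5 Hepes buffer with CHAPS, BSA, DTT. Times: 30 min plus 50 min, RT.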
# SUMO HTRF inh – inhibitors of in vitro SUMOylation cascade, primary screen, biochemical, HTRF, uHTS; HTRF SUMOylation assay, SAE1/SAE2 + UBC9; inhibition, % at 35 µM; 290,000 compounds, 0.36% hits; in the data active means inhibition above about 50%, passing the limit was not always enough; inconclusive means no clear call, values can overlap the other calls
# Target sequence (P63279 whole entry, looked up): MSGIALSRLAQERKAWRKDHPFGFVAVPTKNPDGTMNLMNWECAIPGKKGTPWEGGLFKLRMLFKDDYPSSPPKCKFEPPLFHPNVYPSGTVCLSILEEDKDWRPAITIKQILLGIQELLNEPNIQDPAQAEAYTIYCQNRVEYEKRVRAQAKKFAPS
# GASC-1 inh – inhibitors of GASC-1 histone demethylase, primary screen, biochemical, fluorescence, DELFIA europium. Lysine-specific demethylase 4C (Homo sapiens), Q9H3R0. GST-JMJD2C(1-420) H3K9me3 demethylation. inhibition, % at 2.35 µM. 330,000 compounds, 0.069% hits;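 active means more than half of a compound's replicate wells show inhibition beyond 50%, single wells judged on their own value; inconclusive means some, but no more than half, of replicates pass 50% inhibition; inactive means no replicate passes 50% inhibition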;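 further: signal counts dimethyl H3K9 product captured on neutravidin plate; 0% = median of DMSO wells and 100% = 0.3 times that DMSO median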
# TDP2 absorb – human TDP2 enzyme inhibitors, primary screen, biochemical, epi absorbance, recombinant enzyme; Tyrosyl-DNA phosphodiesterase 2 (Homo sapiens), O95551; T5PNP hydrolysis, p-nitrophenol absorbance 415 nm; inhibition, % at 12.8 µM; 370,000 compounds, 0.34% hits; AID 720702, 2013;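 active means inhibition above the mean of all tested compounds plus 3 SD, set per campaign, cut at about 25% in these data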;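 further: 0% = DMSO with enzyme and 100% = buffer with substrate but no TDP2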
# Target sequence (O95551 whole entry, looked up): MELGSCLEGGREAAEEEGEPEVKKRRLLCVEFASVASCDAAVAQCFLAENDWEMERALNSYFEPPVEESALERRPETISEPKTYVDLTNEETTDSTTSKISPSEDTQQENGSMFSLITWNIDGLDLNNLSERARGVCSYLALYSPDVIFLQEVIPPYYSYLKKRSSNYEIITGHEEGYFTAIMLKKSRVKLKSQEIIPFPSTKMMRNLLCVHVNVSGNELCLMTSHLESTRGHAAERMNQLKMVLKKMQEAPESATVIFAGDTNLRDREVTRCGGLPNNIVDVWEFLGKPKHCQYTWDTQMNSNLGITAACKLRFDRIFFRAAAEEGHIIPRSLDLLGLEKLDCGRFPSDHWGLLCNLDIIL
#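 System – recombinant human TDP2 · Amount – 120 nM TDP2 per well · Buffer or medium – Mg2+-containing Tris-HCl buffer, pH 7.5 · Reagent – T5PNP substrate, 5 mM · Dosing – 12.8 µM single point, 1% DMSO · Incubation – 2 h at 37 °C · Measured by – epi absorbance · Read-out basis – percent inhibition · Benchmarks – high control without enzyme, low control DMSO plus TDP2 · Repeats – singlicate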
# GSTO1 counter – inhibitors of recombinant GSTO1, primary screen, counter-screen for RBBP9 inhibitor project, biochemical, fluorescence polarization; Glutathione S-transferase omega-1 (Homo sapiens), P78417; activity-based probe fluorescence polarization; inhibition, % at 5.96 µM; 300,000 compounds, 1.1% hits; AID 1974, 2009;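 active means inhibition above the campaign mean inhibition plus 3 SD, cut at about 35% in these data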;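 further: 0% = GSTO1-1 with DMSO and 100% = wells lacking GSTO1-1 enzyme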
# PAD4 FP inh – human PAD4 inhibitors, primary screen, biochemical, fluorescence polarization, 1536-well format; 330,000 compounds, 0.41% hits; inhibition, % at 6.36 µM; recombinant PAD4, RCA probe fluorescence polarization;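 active means percent inhibition above a cutoff equal to the mean of all tested compounds plus 3 SD, cut at about 15% in these data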;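 further: 0% = PAD4 with RCA probe and DMSO and 100% = probe without PAD4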
# Numbers without * were called inactive; u = inconclusive; x = not tested or not shown. Only some compounds are listed: those with a hit (about 1.6% of all), similar ones and a draw of the others.
SMILES,Apaf-1 inh,SUMO HTRF inh,GASC-1 inh,TDP2 absorb,GSTO1 counter,PAD4 FP inh
CCN(Cc1ccccc1)S(=O)(=O)c1ccc(C(=O)N(CCCN(C)C)c2nc3ccc(F)cc3s2)cc1,21,4,0,11,-1,-4
CCOC(=O)Cn1c2ccc(OC)cc2c2nc3ccccc3nc21,-5,54*,-8,11,-3,-2
O=C(CSc1nnc(COc2ccc(Cl)cc2)n1Cc1ccco1)Nc1ccc2c(c1)OCO2,x,x,x,-2,x,x
Cc1c(NS(=O)(=O)c2cc(C(=O)NCCN(C)C)ccc2Cl)c(=O)n(-c2ccccc2)n1C,-9,11,-8,-14,37*,3
O=C(Nc1ccc(F)cc1)Oc1ccc[nH]c1=O,9,99*,-15,-3,6,-1
NC(N)=N/N=C/c1ccc(OCc2ccccc2Cl)cc1,43*,-7,-4,-7,0,-5
CC1CCCCC1NC(=O)NC(=O)CCl (stereo not drawn),-1,3,-3,-3,94*,2
O=C1CCC[C@H]2C[C@H](NCc3cccs3)CC[C@]23CCCN13,x,x,x,2,x,x
Cc1ccc(-n2c(SCC(=O)N/N=C/C=C\c3ccccc3[N+](=O)[O-])nnc2-c2ccccc2)cc1,x,x,x,-13,x,x
COCCCNC(=O)C[C@H]1C[C@@]2(C(=O)OC)C(=C[C@H](C(C)(C)C)O[C@@H]2C)N(Cc2cccc3ccccc23)C1=O,x,x,x,6,x,x
CCC(=O)N1CCc2cc(Br)c(S(=O)(=O)N3CCC(C(=O)NC(C)(C)C)CC3)cc21,x,x,x,-3,x,x
O=C(O)C1Nc2c(C(=O)N3CCOCC3)cccc2C2C=CCC12 (stereo not drawn),13,30,-3,x,36*,-12
O=C(CSc1ccccc1)NC1CCCCN(Cc2cccc(Cl)c2)C1=O (stereo not drawn),x,x,x,7,x,x
CCOc1cc(/C=C\c2[nH]c(=O)[nH]c(=O)c2[N+](=O)[O-])ccc1OC(C)CC (stereo not drawn),13,20,41,-1,8,8
O=C(/C=C/c1ccccc1)C1C(=O)c2ccccc2C1=O,21,59*,15,1,-26,-2
COc1ccc(S(=O)(=O)Nc2ccc3c(c2)C(=O)N([C@H](C)CO)C[C@H](C)[C@H](CN(C)Cc2ccc(C(=O)O)cc2)O3)cc1,2,x,51*,-9,x,2
COc1ccc(OC)c(-c2nc(C(=O)NC3CCN(Cc4ccccc4)CC3)cc3c2[nH]c2ccccc23)c1,38,-14,u,-1,-1,2
CCOc1cc(NC(=S)NCCCOC)c(OCC)cc1NC(=O)c1cccs1,0,-21,14,-2,5,2
CCCCCCCCCC(=O)O,-10,x,x,7,x,-2
COc1ccc(N2CSC3=C(C#N)C(c4cc(OC)ccc4OC)CC(=O)N3C2)c(OC)c1 (stereo not drawn),32,4,1,x,31,-4
CCCCN1C(=O)Cc2c1nc(N)c1c(N)nc(N(CCC)CCC)c(C#N)c21,x,94*,0,-5,73*,-14
Nc1cccc2cc(S(=O)(=O)O)ccc12,x,x,x,27*,x,x
c1ccc(COc2cccc(CNCc3cccnc3)c2)cc1,12,16,-5,8,-1,-2
N=C1/C(=C/c2ccc(-c3cccc(C(=O)O)c3)o2)C(=O)N=C2SC=C(c3ccccc3)N12,36,78*,-5,4,-24,-12
Cc1nc2ccccc2c(=O)n1/N=C/c1ccc([N+](=O)[O-])o1,1,33,8,x,20,-6
SMILES,Apaf-1 inh,SUMO HTRF inh,GASC-1 inh,TDP2 absorb,GSTO1 counter,PAD4 FP inh
ClCc1csc(-c2ccccc2Cl)n1,-5,8,-11,-12,94*,-3
Cc1ccc(Oc2ccc(OCC(=O)NC(CC(C)C)C(=O)O)cc2)cc1 (stereo not drawn),-4,10,19,13,38*,-2
CCOc1ccccc1Oc1c(C)oc2c(CN3CCN(C)CC3)c(O)ccc2c1=O,-21,50*,-2,-19,2,8
CC(C)(C)OC(=O)NCCCCC1=CC2=CC(=O)C(C)(OC(=O)c3cnc4ccccc4n3)C(=O)C2=CO1 (stereo not drawn),13,x,1,x,19,11
CCc1nc(SCC(=O)Nc2nnc(CC)s2)c2c(C)c(C)sc2n1,-1,16,-4,9,35*,-2
O=C1CN(C(=O)NCC(=O)N[C@@H](Cc2ccccc2)C(=O)O)c2ccccc2N1,-4,-1,0,-3,5,-3
COc1cc(-c2nc(C(=O)NC3CCN(Cc4ccccc4)CC3)cc3c2[nH]c2ccccc23)cc(OC)c1OC,41*,-6,x,x,-24,1
O=C(Nc1ccc(Oc2ccc(Cl)cc2)c(Cl)c1)c1cc(I)cc(I)c1O,16,59*,11,-2,-1,-2
Nc1c(C(=O)NCc2ccco2)c2nc3ccccc3nc2n1CCc1ccccc1,x,99*,6,3,x,x
Cc1[nH]n(-c2ccc(Cl)cc2)c(=O)c1C(=O)c1ccccc1,6,6,15,-2,5,-6
CCCCC(=O)N1CCN(C(=O)c2ccc3c(c2)nc(C)n3C2CCCC2)CC1,x,x,x,-7,x,x
CCOc1ccc2c(c1)C(NC(C)=O)C(=O)N2CCN1CCOCC1 (stereo not drawn),0,57*,-3,15,x,x
COc1cccc(N2CCN(CC(=O)NCc3ccc(Cl)cc3)CC2)c1,x,x,x,0,x,x
Cc1ccnc2c1ccc1c(C)ccnc12,44*,x,8,x,x,-7
O=C(N/N=C/c1ccc(Cl)cc1Cl)c1ccncc1,4,14,-7,3,0,2
O=c1c2cc(N3CCOCC3)ccc2[nH]c(=S)n1Cc1ccccn1,3,55*,24,5,14,2
CCN(CC)c1ccc(N)cc1,38,x,9,x,x,-51
CC(C)(C=O)C1=CC(=O)c2ccccc2C1=O,x,22,5,24,49*,-8
CCN(C[C@H]1N[C@@](C)(C(=O)OC)[C@H]2C(=O)N(C)C(=O)[C@@H]12)C(=O)Nc1ccc(C)cc1,-8,x,52*,11,x,-6
CCc1ccc(CC(=S)N2CCOCC2)cc1,-3,13,2,6,6,-1

# Assay outcomes: PubChem, several laboratories
